Test results published in ChEMBL document CHEMBL2021781, “Dual targeting of histone deacetylase and topoisomerase II with novel bifunctional inhibitors” (J Med Chem, 2012).
Activity calls are given as the source filed them. The rule behind the calls is not given here.

Legend:
[1] = tested on: SK-MES-1; assay: Antiproliferative activity against human SKMES1 cells after 72 hrs by MTS assay; type: functional, cell-based; details: SK-MES-1, 72 h
[2] = biological target: Histone deacetylase 1 (Homo sapiens, UniProt Q13547); assay: Inhibition of HDAC1 in human HeLa cell nuclear extract using Fluor de Lys as substrate after 15 mins by fluorometric analysis
Sequence of Histone deacetylase 1 (Q13547 whole entry): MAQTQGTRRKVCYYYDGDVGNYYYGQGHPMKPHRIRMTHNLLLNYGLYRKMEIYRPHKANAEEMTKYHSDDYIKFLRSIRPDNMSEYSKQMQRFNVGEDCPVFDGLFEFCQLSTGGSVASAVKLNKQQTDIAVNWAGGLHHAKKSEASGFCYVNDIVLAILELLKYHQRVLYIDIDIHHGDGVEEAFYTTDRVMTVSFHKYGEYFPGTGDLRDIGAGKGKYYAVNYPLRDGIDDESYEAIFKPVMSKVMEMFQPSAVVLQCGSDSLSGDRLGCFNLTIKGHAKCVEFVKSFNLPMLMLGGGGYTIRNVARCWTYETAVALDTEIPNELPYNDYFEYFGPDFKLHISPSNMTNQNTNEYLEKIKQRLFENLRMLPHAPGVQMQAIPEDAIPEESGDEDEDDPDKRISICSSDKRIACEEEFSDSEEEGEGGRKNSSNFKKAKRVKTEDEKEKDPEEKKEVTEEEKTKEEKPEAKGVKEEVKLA

[3] = biological target: DNA topoisomerase 2-alpha (Homo sapiens) (UniProt P11388); assay: Inhibition of topoisomerase 2 in human DU145 cells assessed as stabilization of enzyme-DNA cleavage complex at 130 nM after 30 mins by immunoblot analysis relative to control; type: cell-based; details: DU-145
Sequence of DNA topoisomerase 2-alpha (Homo sapiens) (P11388 whole entry): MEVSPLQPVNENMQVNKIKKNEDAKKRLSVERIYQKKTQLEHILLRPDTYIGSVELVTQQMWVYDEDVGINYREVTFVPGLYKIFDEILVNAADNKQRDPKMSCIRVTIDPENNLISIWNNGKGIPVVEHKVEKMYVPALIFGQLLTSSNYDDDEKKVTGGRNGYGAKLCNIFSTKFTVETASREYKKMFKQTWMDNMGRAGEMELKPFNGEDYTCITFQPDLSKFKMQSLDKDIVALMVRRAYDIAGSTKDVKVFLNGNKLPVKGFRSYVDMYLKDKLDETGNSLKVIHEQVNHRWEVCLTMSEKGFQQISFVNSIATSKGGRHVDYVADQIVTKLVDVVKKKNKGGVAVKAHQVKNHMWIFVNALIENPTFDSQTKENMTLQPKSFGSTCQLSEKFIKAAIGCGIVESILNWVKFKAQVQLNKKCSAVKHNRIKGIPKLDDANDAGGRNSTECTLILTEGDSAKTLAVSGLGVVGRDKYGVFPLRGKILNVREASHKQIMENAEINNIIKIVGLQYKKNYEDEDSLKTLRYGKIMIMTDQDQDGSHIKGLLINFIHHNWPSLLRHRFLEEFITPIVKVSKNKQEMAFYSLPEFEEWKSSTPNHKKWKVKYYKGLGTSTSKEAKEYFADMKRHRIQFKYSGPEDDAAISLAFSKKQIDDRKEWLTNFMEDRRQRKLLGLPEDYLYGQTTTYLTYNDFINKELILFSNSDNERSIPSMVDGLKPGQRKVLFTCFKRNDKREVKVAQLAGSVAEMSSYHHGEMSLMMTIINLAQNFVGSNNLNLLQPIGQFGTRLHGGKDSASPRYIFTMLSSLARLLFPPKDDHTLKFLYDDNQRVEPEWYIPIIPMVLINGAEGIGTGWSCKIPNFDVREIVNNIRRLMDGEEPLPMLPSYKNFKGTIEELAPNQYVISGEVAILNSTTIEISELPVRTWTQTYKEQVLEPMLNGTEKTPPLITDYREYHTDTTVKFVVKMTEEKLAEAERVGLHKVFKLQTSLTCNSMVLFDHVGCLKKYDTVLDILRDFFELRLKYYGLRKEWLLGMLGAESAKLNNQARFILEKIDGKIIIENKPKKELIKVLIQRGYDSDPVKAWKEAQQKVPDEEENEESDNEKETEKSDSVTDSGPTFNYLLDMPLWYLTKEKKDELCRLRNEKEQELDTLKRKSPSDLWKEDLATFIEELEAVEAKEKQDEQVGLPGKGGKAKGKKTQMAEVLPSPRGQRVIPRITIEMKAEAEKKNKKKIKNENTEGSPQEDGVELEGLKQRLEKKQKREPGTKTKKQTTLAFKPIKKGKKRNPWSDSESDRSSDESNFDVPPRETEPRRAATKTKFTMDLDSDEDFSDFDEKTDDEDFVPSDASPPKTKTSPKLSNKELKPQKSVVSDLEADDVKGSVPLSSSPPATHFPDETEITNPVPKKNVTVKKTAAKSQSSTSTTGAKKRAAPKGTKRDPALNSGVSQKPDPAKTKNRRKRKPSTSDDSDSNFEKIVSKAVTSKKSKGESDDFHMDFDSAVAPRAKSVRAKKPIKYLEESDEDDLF
Summary of the method: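 DU-145 cells dosed 30 min or 72 h; controls given 0.1% DMSO. 72 h samples equalized to the 30 min cell count before lysis in 1% sarkosyl. Lysates spun on a CsCl gradient at 31,000 RPM, room temperature, 12 h. Fractions holding Topo II–DNA complexes found by A260, slot-blotted onto nitrocellulose, and immunoblotted for Topo II.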

[4] = biological target: T1, Histone deacetylase (Homo sapiens) (UniProt Q13547+O15379+Q9UBN7+Q92769+Q9UQL6+Q8WUI4+Q9BY41+Q96DB2+P56524+Q9UKV0+Q969S8); details: DU-145, 0.5 to 1 uM
[5] = biological target: T1, Histone deacetylase (Homo sapiens); assay: Inhibition of HDAC in human DU145 cells assessed as upregulation of p21 expression at IC50 concentration after 4 hrs by Western blot analysis relative to control; type: cell-based; details: DU-145
Summary of the method: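 Lysed in RIPA with protease inhibitors, cleared 14,000 RPM at 4°C. Immunoblotted, probing acetylated versus total tubulin; p21 also checked. Near-infrared detection at 700/800 nm.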

[6] = Drug uptake in human A549 cell perinuclear region at 1 uM after 4 hrs by confocal microscopic analysis; type: ADME, cell-based; details: a549, 4 h
Summary of the method: (§1)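 Cells plated on glass coverslips 24 h ahead, then given fresh media with compound at 1 μM for 4 h. After a PBS wash, coverslips were mounted and intracellular distribution imaged by confocal microscopy, excitation 488 nm. Done in DU-145 cells, with A549 lung tumor cells also examined.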

[7] = tested on: MCF7; assay: Antiproliferative activity against human MCF7 cells after 72 hrs by MTS assay; type: functional, cell-based; details: MCF7, 72 h
[8] = biological target: T2, Protein deacetylase HDAC6 (Homo sapiens) (UniProt Q9UBN7); assay: Inhibition of HDAC6-mediated tubulin acetylation in human DU145 cells at 130 nM after 4 hrs by Western blot analysis; type: cell-based; details: DU-145
T2 sequence (whole entry): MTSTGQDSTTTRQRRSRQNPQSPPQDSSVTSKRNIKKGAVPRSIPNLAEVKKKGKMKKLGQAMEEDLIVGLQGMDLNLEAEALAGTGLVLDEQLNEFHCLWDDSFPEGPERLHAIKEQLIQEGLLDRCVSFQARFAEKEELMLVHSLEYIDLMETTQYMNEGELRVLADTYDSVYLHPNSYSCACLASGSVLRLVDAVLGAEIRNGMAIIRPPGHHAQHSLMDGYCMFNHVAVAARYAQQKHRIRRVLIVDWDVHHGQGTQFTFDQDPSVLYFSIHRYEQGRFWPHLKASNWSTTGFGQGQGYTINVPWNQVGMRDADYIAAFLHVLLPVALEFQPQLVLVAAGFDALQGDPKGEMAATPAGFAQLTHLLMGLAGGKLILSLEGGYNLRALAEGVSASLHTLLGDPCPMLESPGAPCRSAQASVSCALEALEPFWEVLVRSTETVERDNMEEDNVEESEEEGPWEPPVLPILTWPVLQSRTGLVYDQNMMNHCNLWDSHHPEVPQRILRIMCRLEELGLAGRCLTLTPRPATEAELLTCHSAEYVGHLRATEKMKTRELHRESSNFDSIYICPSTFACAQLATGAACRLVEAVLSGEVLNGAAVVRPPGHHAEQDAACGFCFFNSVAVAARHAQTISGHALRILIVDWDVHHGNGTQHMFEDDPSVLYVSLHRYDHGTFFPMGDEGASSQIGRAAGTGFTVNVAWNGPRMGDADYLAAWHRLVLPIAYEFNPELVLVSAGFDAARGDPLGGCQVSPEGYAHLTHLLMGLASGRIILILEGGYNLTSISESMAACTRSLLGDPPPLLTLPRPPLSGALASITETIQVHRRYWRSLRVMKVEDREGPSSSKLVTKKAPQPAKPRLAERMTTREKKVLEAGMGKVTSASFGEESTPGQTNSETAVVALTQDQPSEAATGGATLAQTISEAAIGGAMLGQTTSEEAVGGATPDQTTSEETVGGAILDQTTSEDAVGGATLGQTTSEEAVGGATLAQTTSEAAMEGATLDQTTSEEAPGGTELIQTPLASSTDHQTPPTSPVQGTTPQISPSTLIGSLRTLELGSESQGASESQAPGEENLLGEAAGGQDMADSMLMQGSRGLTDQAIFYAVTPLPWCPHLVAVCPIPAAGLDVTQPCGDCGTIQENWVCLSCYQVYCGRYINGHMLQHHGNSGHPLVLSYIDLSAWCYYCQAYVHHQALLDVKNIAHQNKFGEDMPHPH
Summary of the method: (§2)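 DU-145 cells passaged 24 h before dosing, then treated 4 h, with no more than 0.1% DMSO including controls. Lysis in RIPA buffer with protease inhibitors, protein quantified against a BSA standard, SDS-PAGE and transfer. Blots probed with rabbit anti-tubulin and mouse anti-acetyl tubulin, read by near-infrared imaging at 700/800 nm.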

[9] = Drug uptake in human A549 cell cytosol at 1 uM after 4 hrs by confocal microscopic analysis; type: ADME, cell-based; summary of the method: as §1
[10] = biological target: T3, Protein deacetylase HDAC6 (Homo sapiens, UniProt Q9UBN7); assay: Inhibition of HDAC6 in human HeLa cell nuclear extract using Fluor de Lys as substrate after 15 mins by fluorometric analysis
T3 sequence (Q9UBN7 whole entry): T2 sequence (whole entry)

[11] = biological target: Histone deacetylase (HDAC1 and HDAC2) (Homo sapiens, UniProt Q13547+Q92769); assay: Inhibition of HDAC1/2 in human HeLa cell nuclear extract using Fluor de Lys as substrate after 15 mins by fluorometric analysis; type: protein assay
[12] = biological target: T1, Histone deacetylase (Homo sapiens); details: DU-145, 0.5 to 1 uM; remark: listed apart in the source
[13] = biological target: T2, Protein deacetylase HDAC6 (Homo sapiens); assay: Inhibition of HDAC6-mediated tubulin acetylation in human DU145 cells at 90 nM after 4 hrs by Western blot analysis; type: cell-based; details: DU-145; summary of the method: as §2
[14] = Drug uptake in human DU145 cell perinuclear region at 1 uM after 4 hrs by confocal microscopic analysis; type: ADME, cell-based; details: du-145, 4 h; summary of the method: as §1

With `COc1cccc2c1C(=O)c1c(O)c3c(c(O)c1C2=O)C[C@@](O)(C(C)=O)C[C@@H]3O[C@H]1C[C@H](NCc2ccc(NC(=O)CCCCCCC(=O)NO)cc2)[C@H](O)[C@H](C)O1` the IC50 [1] was 470 nM, the IC50 [2] was 47 nM and the inhibition [3] was “inactive”. For the same molecule, the inhibition [4] was “Active”, the Activity [5] was “inactive” and the Drug uptake [6] was “Active”. For the same molecule, the IC50 [7] was 990 nM, the inhibition [8] was “Active” and the Drug uptake [9] was “Active”. For the same molecule, the IC50 [10] was 20 nM, the IC50 [11] was 64.7 nM and the inhibition [12] was “inactive”. The inhibition [13] was “Active” and the Drug uptake [14] was “Active”.
